ChEMBL document CHEMBL3124917, “Design, synthesis, and biological evaluation of deuterated C-aryl glycoside as a potent and long-acting renal sodium-dependent glucose cotransporter 2 inhibitor for the treatment of type 2 diabetes” (J Med Chem, 2014)

Key:
[1] = Drug metabolism in Sprague-Dawley rat assessed as compound remaining at 50 mg/kg, po after 5 days by HPLC analysis; type: ADME, organism-based; set-up: dose 50 mg/kg, route oral; conditions: in vivo, read-out: Drug metabolism
[2] = test system: Canis familiaris; assay: Antidiabetic activity in Beagle dog assessed as urinary glucose excretion at 0.03 mg/kg, po administered 1 hr prior to glucose challenge measured after 1 to 24 hrs relative to dapagliflozin; type: functional, Canis lupus familiaris, Urine
Summary of the method: (§1)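 Overnight-fasted beagle dogs, n = 3 per group, given 0.03 mg/kg orally by gavage in 10% PEG400; vehicle controls received 10% PEG400. Oral glucose (2 g/kg, 5 mL/kg) given 1 h post-dose. Urine collected in metabolic cages at 0–8 and 8–24 h, glucose read on a biochemistry analyzer. Expressed as % of reference positive control; mean ± SD.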

[3] = test system: Canis familiaris; assay: Antidiabetic activity in Beagle dog assessed as urinary glucose excretion at 0.03 mg/kg, po administered 1 hr prior to glucose challenge measured after 8 to 24 hrs relative to dapagliflozin; type: functional, Canis lupus familiaris, Urine
Summary of the method: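 Overnight-fasted beagle dogs, n = 3 per group, given 0.03 mg/kg orally by gavage in 10% PEG400; vehicle controls received 10% PEG400. Oral glucose (2 g/kg, 5 mL/kg) given 1 h post-dose. Expressed as % of reference positive control; mean ± SD.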

[4] = test system: Canis familiaris; assay: Antidiabetic activity in Beagle dog assessed as urinary glucose excretion at 0.03 mg/kg, po administered 1 hr prior to glucose challenge measured after 1 to 8 hrs relative to dapagliflozin; type: functional, Canis lupus familiaris, Urine; summary of the method: as §1
[5] = test system: Rattus norvegicus; assay: Antidiabetic activity in Sprague-Dawley rat assessed as urinary glucose excretion at 1 mg/kg, po administered 1 hr prior to glucose challenge measured after 1 to 24 hrs relative to dapagliflozin; type: functional, Urine
Summary of the method: (§2)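 Overnight-fasted Sprague-Dawley rats, n = 3 per group, dosed 1 mg/kg by oral gavage in 30% PEG400; controls received vehicle. Oral glucose (2 g/kg, 10 mL/kg) given 1 h post-dose. Urine collected in metabolic cages at 0–4 and 4–24 h, glucose measured on a biochemistry analyzer. Expressed as % of reference positive control; mean ± SD.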

[6] = test system: Rattus norvegicus; assay: Antidiabetic activity in Sprague-Dawley rat assessed as urinary glucose excretion at 1 mg/kg, po administered 1 hr prior to glucose challenge measured after 4 to 24 hrs relative to dapagliflozin; type: functional, Urine; summary of the method: as §2
[7] = test system: Rattus norvegicus; assay: Antidiabetic activity in Sprague-Dawley rat assessed as urinary glucose excretion at 1 mg/kg, po administered 1 hr prior to glucose challenge measured after 1 to 4 hrs relative to dapagliflozin; type: functional, Urine; summary of the method: as §2
[8] = Clearance in Sprague-Dawley rat at 1 mg/kg, iv by LC-MS/MS analysis; type: ADME, organism-based; set-up: dose 1 mg/kg, route intravenous; conditions: in vivo
Summary of the method: (§3)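 Male Sprague-Dawley rats, n = 4 per group, overnight-fasted. Oral gavage of 3 or 1 mg/kg in 30% PEG400; i.v. arm at 1 mg/kg. Orbital plexus blood taken under ether at 0.083–24 h; plasma deproteinized and assayed by LC-MS/MS. Noncompartmental parameters derived; mean ± SD reported.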

[9] = AUC (0 to infinity) in Sprague-Dawley rat at 1 mg/kg, iv by LC-MS/MS analysis; type: ADME, organism-based; set-up: time infinity, dose 1 mg/kg, route intravenous; conditions: plasma; summary of the method: as §3
[10] = Half life in Sprague-Dawley rat at 1 mg/kg, iv by LC-MS/MS analysis; type: ADME, organism-based; set-up: dose 1 mg/kg, route intravenous; conditions: in vivo; summary of the method: as §3
[11] = Oral bioavailability in Sprague-Dawley rat at 1 mg/kg by LC-MS/MS analysis; type: ADME, organism-based; conditions: in vivo; summary of the method: as §3
[12] = Half life in Sprague-Dawley rat at 1 mg/kg, po by LC-MS/MS analysis; type: ADME, organism-based; set-up: dose 1 mg/kg, route oral; conditions: in vivo; summary of the method: as §3
[13] = AUC (0 to infinity) in Sprague-Dawley rat at 1 mg/kg, po by LC-MS/MS analysis; type: ADME, organism-based; set-up: time infinity, dose 1 mg/kg, route oral; conditions: plasma; summary of the method: as §3
[14] = Cmax in Sprague-Dawley rat at 1 mg/kg, po by LC-MS/MS analysis; type: ADME, organism-based; set-up: dose 1 mg/kg, route oral; conditions: in vivo; summary of the method: as §3
[15] = Tmax in Sprague-Dawley rat at 1 mg/kg, po by LC-MS/MS analysis; type: ADME, organism-based; set-up: dose 1 mg/kg, route oral; conditions: in vivo; summary of the method: as §3
[16] = AUC (0 to infinity) in Sprague-Dawley rat at 3 mg/kg, po by LC-MS/MS analysis; type: ADME, organism-based; set-up: time infinity, dose 3 mg/kg, route oral; conditions: plasma; summary of the method: as §3
[17] = test system: Rattus norvegicus; assay: Antidiabetic activity in Sprague-Dawley rat assessed as reduction in blood glucose AUC at 10 mg/kg, po administered 1 hr prior to glucose challenge measured after 60 to 120 mins by oral glucose tolerance test relative to control; type: functional; set-up: scale not given: the % may be the effect or the level left
Summary of the method: (§4)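 Overnight-fasted male Sprague-Dawley rats, n = 5 per group, dosed orally at 0.1, 0.3, 1, 3 or 10 mg/kg in 30% PEG400 1 h before oral glucose challenge (20%, 2 g/kg). Blood glucose measured by glucometer from −60 to 120 min.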

[18] = test system: Rattus norvegicus; assay: Antidiabetic activity in Sprague-Dawley rat assessed as reduction in blood glucose AUC at 3 mg/kg, po administered 1 hr prior to glucose challenge measured after 60 to 120 mins by oral glucose tolerance test relative to control; type: functional; set-up: scale not given: the % may be the effect or the level left; summary of the method: as §4
[19] = test system: Rattus norvegicus; assay: Antidiabetic activity in Sprague-Dawley rat assessed as reduction in blood glucose AUC at 1 mg/kg, po administered 1 hr prior to glucose challenge measured after 60 to 120 mins by oral glucose tolerance test relative to control; type: functional; set-up: scale not given: the % may be the effect or the level left; summary of the method: as §4
[20] = test system: Rattus norvegicus; assay: Antidiabetic activity in Sprague-Dawley rat assessed as reduction in blood glucose AUC at 0.3 mg/kg, po administered 1 hr prior to glucose challenge measured after 60 to 120 mins by oral glucose tolerance test relative to control; type: functional; set-up: scale not given: the % may be the effect or the level left; summary of the method: as §4
[21] = test system: Rattus norvegicus; assay: Antidiabetic activity in Sprague-Dawley rat assessed as reduction in blood glucose AUC at 0.1 mg/kg, po administered 1 hr prior to glucose challenge measured after 60 to 120 mins by oral glucose tolerance test relative to control; type: functional; set-up: scale not given: the % may be the effect or the level left; summary of the method: as §4
[22] = biological target: T1, Sodium/glucose cotransporter 1 (Homo sapiens, UniProt P13866); assay: Inhibition of full length human SGLT1 assessed as methyl-alpha-D-[U-14C]glucopyranoside uptake after 2 hrs by cell-based topcount scintillation counting analysis
T1 sequence (P13866 whole entry): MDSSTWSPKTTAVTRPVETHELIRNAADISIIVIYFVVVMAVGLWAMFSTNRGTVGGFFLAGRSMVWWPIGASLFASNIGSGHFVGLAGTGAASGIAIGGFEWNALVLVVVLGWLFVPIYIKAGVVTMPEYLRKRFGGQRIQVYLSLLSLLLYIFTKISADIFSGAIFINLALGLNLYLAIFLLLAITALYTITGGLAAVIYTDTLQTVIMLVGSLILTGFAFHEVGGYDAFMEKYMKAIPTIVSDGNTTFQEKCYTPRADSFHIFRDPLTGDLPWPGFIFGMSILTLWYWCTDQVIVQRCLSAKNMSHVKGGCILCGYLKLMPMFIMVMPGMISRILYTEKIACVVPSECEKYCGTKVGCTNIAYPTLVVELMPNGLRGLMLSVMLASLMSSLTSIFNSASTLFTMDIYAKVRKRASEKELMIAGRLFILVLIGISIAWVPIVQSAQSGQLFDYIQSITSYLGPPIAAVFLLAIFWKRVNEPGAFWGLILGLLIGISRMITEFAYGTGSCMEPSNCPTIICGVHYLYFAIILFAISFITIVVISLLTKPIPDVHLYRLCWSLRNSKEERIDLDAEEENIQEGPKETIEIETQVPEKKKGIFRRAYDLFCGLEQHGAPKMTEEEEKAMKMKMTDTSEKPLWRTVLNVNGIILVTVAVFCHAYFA

[23] = biological target: T2, Sodium/glucose cotransporter 2 (Homo sapiens, UniProt P31639); assay: Inhibition of full length human SGLT2 assessed as methyl-alpha-D-[U-14C]glucopyranoside uptake after 1.5 hrs by cell-based topcount scintillation counting analysis
T2 sequence (P31639 whole entry): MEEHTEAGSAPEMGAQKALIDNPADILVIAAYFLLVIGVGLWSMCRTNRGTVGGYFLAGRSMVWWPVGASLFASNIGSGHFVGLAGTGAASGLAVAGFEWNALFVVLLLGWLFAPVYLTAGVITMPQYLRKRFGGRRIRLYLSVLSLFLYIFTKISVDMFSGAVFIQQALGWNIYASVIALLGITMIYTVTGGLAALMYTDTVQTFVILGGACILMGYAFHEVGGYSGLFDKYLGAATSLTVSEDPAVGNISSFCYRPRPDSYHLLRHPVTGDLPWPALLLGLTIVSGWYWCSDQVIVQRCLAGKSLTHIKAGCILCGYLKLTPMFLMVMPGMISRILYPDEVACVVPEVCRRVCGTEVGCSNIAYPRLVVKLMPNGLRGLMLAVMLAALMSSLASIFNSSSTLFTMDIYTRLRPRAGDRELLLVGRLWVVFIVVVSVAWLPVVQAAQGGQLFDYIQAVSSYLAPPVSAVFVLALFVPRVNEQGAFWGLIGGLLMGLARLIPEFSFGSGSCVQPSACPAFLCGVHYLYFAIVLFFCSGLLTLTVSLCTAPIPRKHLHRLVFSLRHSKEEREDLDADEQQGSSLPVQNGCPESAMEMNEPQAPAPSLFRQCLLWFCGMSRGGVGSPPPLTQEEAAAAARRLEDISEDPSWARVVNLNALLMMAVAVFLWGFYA

| Structure (SMILES) | remaining at 120 h [1] | clearance [8] | AUC(0-inf) [9] | half-life [10] | bioavailability [11] | half-life [12] | AUC(0-inf) [13] | Cmax [14] | Tmax [15] | AUC(0-inf) [16] | Activity [2] | Activity [3] | Activity [4] | Activity [5] | Activity [6] | Activity [7] | other results |
| --- | --- | --- | --- | --- | --- | --- | --- | --- | --- | --- | --- | --- | --- | --- | --- | --- | --- |
| CCOc1ccc(Cc2cc([C@@H]3O[C@H](CO)[C@@H](O)[C@H](O)[C@H]3O)ccc2Cl)cc1 [DAPAGLIFLOZIN] | 43% | – | – | – | – | – | – | – | – | 11700 ng·h/mL | – | – | – | – | – | – | – |
| [2H]C([2H])(c1ccc(OC([2H])([2H])C([2H])([2H])[2H])cc1)c1cc([C@@H]2O[C@H](CO)[C@@H](O)[C@H](O)[C@H]2O)ccc1Cl | – | – | – | – | – | – | – | – | – | 22400 ng·h/mL | 15400 mg | 11000 mg | 4360 mg | 2080 mg | 1940 mg | 137 mg | – |
| [2H]C([2H])(C)Oc1ccc(Cc2cc([C@@H]3O[C@H](CO)[C@@H](O)[C@H](O)[C@H]3O)ccc2Cl)cc1 | – | – | – | – | – | – | – | – | – | 20900 ng·h/mL | – | – | – | 2430 mg | 2310 mg | 119 mg | – |

Further lines, with some results ahead:

| remaining at 120 h [1] | clearance [8] | AUC(0-inf) [9] | half-life [10] | bioavailability [11] | half-life [12] | AUC(0-inf) [13] | Cmax [14] | Tmax [15] | AUC(0-inf) [16] | Structure (SMILES) | Activity [2] | Activity [3] | Activity [4] | Activity [5] | Activity [6] | Activity [7] | other results |
| --- | --- | --- | --- | --- | --- | --- | --- | --- | --- | --- | --- | --- | --- | --- | --- | --- | --- |
| 73% | 14 mL/min/kg | 1220 ng·h/mL | 2.09 h | 77% | 3.23 h | 943 ng·h/mL | 165 ng/mL | 1.75 h | 5350 ng·h/mL | COc1ccc(Cc2cc([C@@H]3O[C@H](CO)[C@@H](O)[C@H](O)[C@H]3O)ccc2Cl)cc1 | 14500 mg | 10900 mg | 3620 mg | 1890 mg | 1660 mg | 233 mg | – |
| 87% | 12.7 mL/min/kg | 1330 ng·h/mL | 2.69 h | 76.3% | 3.5 h | 1020 ng·h/mL | 257 ng/mL | 1.56 h | 7000 ng·h/mL | [2H]C([2H])([2H])Oc1ccc(Cc2cc([C@@H]3O[C@H](CO)[C@@H](O)[C@H](O)[C@H]3O)ccc2Cl)cc1 | 14700 mg | 11200 mg | 3480 mg | 2230 mg | 1980 mg | 251 mg | Activity [17]: 5%; Activity [18]: 21.6%; Activity [19]: 26.7%; Activity [20]: 20.7%; Activity [21]: 18.6%; IC50 [22]: 900 nM; IC50 [23]: 2.5 nM |
